High-throughput results as filed in PubChem BioAssay.
TRPN1 ag = zebrafish TRPN1 channel agonists, primary screen, cell-based, HEK293, calcium fluorescence | transient receptor potential cation channel N1 (TRPN1/NompC), Danio rerio | HEK293 zebrafish TRPN1-YFP, Fluo-8 calcium fluorescence; 100% = response to 87 µM carbachol | activation, % at 3 µM | actives 0.18% (n = 220,000);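 active = activation above its plate's cutoff, the mean activation of test wells on that plate plus 3 SD, cut at about 19% in these data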
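Assay system: Zebrafish TRPN1-YFP in HEK293 cells | Incubation: Dye loading 1 h at 37 °C, then 30 min room temperature | Measured by: Kinetic Fluo-8 fluorescence, ex 470-495, em 515-575 nm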
OXTR agonist = human OXTR agonists, primary screen, fluorescence, CHO-OTR cells, Fluo-8 calcium; Oxytocin receptor (Homo sapiens), P30559; Fluo-8 calcium fluorescence; normalized: DMSO 0%, oxytocin 100%; activation, % at 3 µM; actives 0.32% (n = 320,000); AID 2435, 2010;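 active = activation above the mean of all tested compounds plus 3 SD, cutoff set per screening run, cut at about 20% in these data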;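 also: peak over basal fluorescence ratio from a 100 s FLIPR kinetic read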
Target sequence (P30559 whole entry, looked up): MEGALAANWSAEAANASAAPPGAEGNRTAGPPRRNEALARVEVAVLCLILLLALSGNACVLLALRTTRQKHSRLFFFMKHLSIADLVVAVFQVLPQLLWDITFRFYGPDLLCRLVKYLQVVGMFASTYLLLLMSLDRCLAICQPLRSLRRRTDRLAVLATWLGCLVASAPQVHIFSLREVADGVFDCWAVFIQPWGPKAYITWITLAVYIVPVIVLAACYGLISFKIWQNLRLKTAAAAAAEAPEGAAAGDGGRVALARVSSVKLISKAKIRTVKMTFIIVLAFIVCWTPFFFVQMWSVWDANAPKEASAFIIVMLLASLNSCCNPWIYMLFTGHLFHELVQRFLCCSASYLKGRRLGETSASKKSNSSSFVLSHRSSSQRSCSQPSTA
V1aR counter = agonists of human V1a receptor, primary screen, counter-screen for OXTR agonist project, fluorescence, CHO-V1R cells; actives 0.25% (n = 320,000); activation, % at 3 µM; Fluo-8 calcium fluorescence, agonist mode; 0% DMSO, 100% 3 nM vasopressin;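 active = activation above the mean activation of all tested compounds plus 3 SD, per screening run, cut at about 20% in these data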;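 also: signal is peak over basal fluorescence ratio across a 100 second FLIPR read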
CRFR2-BP ag = agonists of CRF-BP/CRF-R2 complex, primary screen, cell-based, HEK293, calcium dye fluorescence, uHTS; CRF-binding protein / CRF receptor 2 complex (human); calcium dye fluorescence (FLIPR); percent of saturating CRF peptide response; activation, % at 13.2 µM; actives 0.46% (n = 350,000); AID 588473, 2011;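 active = activation of at least 50%, plus an integration ratio under a set limit after plate pattern correction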
TRPML3 ag = human TRPML3 channel agonists, primary screen, cell-based, HEK293 TRPML3-YFP, Fluo-8 calcium fluorescence, 3 µM; Mucolipin-3 (Homo sapiens), Q8TDD5; 100% = the carbachol control signal; activation, % at 3 µM; actives 0.29% (n = 220,000); AID 1448, 2008;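 active = activation above its plate's cutoff, the mean activation of the plate's test wells plus 3 SD, cut at about 12% in these data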
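Material: TRPML3-YFP stable HEK293 cells | Dosing: One concentration, 3 µM nominal, 0.3% DMSO | Timing: 125 s total fluorescence read per well | Technique: Fluo-8 calcium dye fluorescence, ex 470-495, em 515-575 nm | Measure: Percent activation from peak-to-basal fluorescence ratio, scaled between DMSO and carbachol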
OXTR potentiator = human OXTR potentiators, primary screen, fluorescence, CHO-OTR cells, Fluo-8 calcium; activation, % at 3 µM; Fluo-8 calcium fluorescence, potentiator mode; 0% = oxytocin EC15, 100% = EC100; actives 0.061% (n = 320,000); Oxytocin receptor (Homo sapiens), P30559; AID 2445, 2010;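 active = activation above that plate's cutoff, the mean activation of tested compounds plus 3 SD, cut at about 6.6% in these data, passing the limit was not always enough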
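assay system = CHO-OTR cells, human receptor | schedule = compound 6 min at room temperature before oxytocin, 100 s read | detection = Fluo-8 intracellular calcium fluorescence, ex 470-495, em 515-575 nm | evaluation = normalized max/min fluorescence ratio, % activation | control set = EC15 oxytocin alone as 0%, 75 nM oxytocin (EC100) as 100%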
TRPN1 counter = zebrafish TRPN1 channel agonists, counter-screen for TRPML3 agonist project, cell-based, HEK293 TRPN1-YFP, Fluo-8 calcium; actives 10% (n = 310); Fluo-8 calcium fluorescence; scaled: carbachol wells 100%, DMSO wells 0%; shares compounds with TRPML3 ag; activation, % at 3 µM;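 active = mean activation over replicates above a set limit taken from the earlier TRPN1 channel primary screen, cut at about 19% in these data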
TRPML3 confirm = human TRPML3 channel agonists, confirmation, cell-based, HEK293 TRPML3-YFP, Fluo-8 calcium, triplicate | shares compounds with TRPML3 ag | Fluo-8 calcium fluorescence; 100% set by carbachol, 0% by DMSO | activation, % at 3 µM | actives 80% (n = 310);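 active = activation above a set limit derived from the earlier primary screen, cut at about 12% in these data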
A number is an active result; 0 = inactive; - = no result shown. Hits are enriched below; roughly 0.85% of the tested compounds scored in any of these assays.

SMILES	TRPN1 ag	OXTR agonist	V1aR counter	CRFR2-BP ag	TRPML3 ag	OXTR potentiator	TRPN1 counter	TRPML3 confirm
Cc1ccc(Oc2ccc(Cl)cc2N)cc1	0	0	0	0	16	0	0	0
O=c1c2ccccc2sn1-c1ccccc1F	-	-	-	0	-	-	-	-
CC1(C)CSC(=S)N1S(=O)(=O)c1ccccc1	0	0	0	0	32	0	0	20
CC(=O)Nc1ccccc1OCC(=O)c1cc(C)n(Cc2cccs2)c1C	0	0	0	161	28	0	27	34
COC(=O)c1cnc(N2CCCN(S(=O)(=O)c3ccccc3)CC2)nc1C(F)(F)F	0	0	0	0	13	0	0	13
Cc1ccc(S(=O)(=O)Nc2cc(C(F)(F)F)ccc2N2CCOCC2)c(C)c1	0	0	0	0	48	0	0	102
Cc1cc(C(C)(C)C)oc1C(=O)N(CC(=O)NC1CCCC1)c1c(C)cccc1C	0	0	0	0	44	0	0	72
O=C(CCc1c[nH]c2ccccc12)NC(Cc1ccccc1)C(=O)O (configuration not stated)	-	0	0	0	-	0	-	-
S=C(NC1CCCCC1)N1CCOCCOCCN(C(=S)NC2CCCCC2)CCOCC1	0	0	0	0	18	0	0	33
COc1cc(/C=C2\SC(=S)N(Nc3ncc(C(F)(F)F)cc3Cl)C2=O)ccc1O	0	24	39	115	13	0	29	15
C=CCN(c1ccc(C(=O)NCCCn2ccnc2)cc1)S(C)(=O)=O	-	0	0	0	-	0	-	-
Cc1ccc(S(=O)(=O)N2CC3CCCC2C3)cc1 (configuration not stated)	0	0	0	0	33	0	0	39
COc1ccccc1NC(=O)/C(C#N)=C/c1ccncc1	-	0	0	0	-	0	-	-
Cc1cc(C)c(C2=NOC3C4CCC(C4)C23)c(C)c1 (configuration not stated)	0	0	0	0	24	0	0	104
CCN(CC(=O)Nc1c(F)cccc1F)C(=O)C1CC1C (configuration not stated)	-	0	0	0	-	0	-	-
c1cc(C2CCN(Cc3nc(-c4ccc5c(c4)OCO5)no3)CC2)ccn1	0	0	0	0	0	0	-	-
CCN1/C(=C/C(C)=C/c2sc3ccccc3[n+]2CC)Sc2ccccc21	0	0	0	0	0	0	-	-
N#Cc1ncc(Cc2ccccc2)nc1C#N	-	0	0	0	-	0	-	-
CCOC(=O)c1nc2ccc(C)cc2c2c1C1CC(c3c(Cl)cccc31)N2C(=O)OCc1ccccc1 (configuration not stated)	-	-	-	0	-	-	-	-
Cc1cc(C)c(N2CCN(S(=O)(=O)N3CCCCCC3)CC2)c(C)c1	0	0	0	0	67	0	45	165
Cc1ccc(S(=O)(=O)c2c(C)nn(C(C)(C)C)c2OC(=O)C2CCCC2)cc1	0	0	0	0	32	0	0	24
Oc1ccc(Cl)cc1/C=N/c1nccs1	0	0	0	0	0	0	-	-
Cc1nn(C(C)(C)C)c(OC(=O)C2CCCC2)c1S(=O)(=O)c1ccccc1	0	-	-	0	16	-	0	23
COc1ccccc1C1CN=NC12CCCc1ccccc1C2=O (configuration not stated)	0	0	0	0	24	0	0	91
Cc1ccc(OCc2cc(C(=O)N(C)Cc3cnn(-c4ccccc4C)c3)no2)cn1	-	0	0	0	-	0	-	-
SMILES	TRPN1 ag	OXTR agonist	V1aR counter	CRFR2-BP ag	TRPML3 ag	OXTR potentiator	TRPN1 counter	TRPML3 confirm
O=C(COC(=O)CSc1ccc(F)cc1)NNC(=O)c1ccc([N+](=O)[O-])cc1	-	0	0	0	-	0	-	-
O=C(NCC1CCCO1)c1ccc(N2C(=O)C3CCCCC3C2=O)cc1 (configuration not stated)	-	0	0	0	-	0	-	-
Cc1ccc(C(=O)NNC(=S)NC(=O)c2ccco2)cc1	0	45	64	97	28	0	39	36
COc1ccc(NC(=O)c2cc([N+](=O)[O-])ccc2O)cc1	0	0	0	0	15	0	26	0
CCOC(=O)c1c(CSc2ccc(C)cc2)oc2ccc(O)cc12	0	0	0	0	30	0	0	46
O=C1C=C(O)CC(c2ccc(Cl)c(Cl)c2)C1 (configuration not stated)	0	0	0	0	0	0	-	-
C=CCN1C(=O)/C(=C/c2ccc(OC(C)=O)c(OCC)c2[N+](=O)[O-])SC1=S	0	-	-	0	12	-	19	0
COc1ccc(CN2CCNC(=O)C2CC(=O)NCC2CCOCC2)c(F)c1 (configuration not stated)	-	0	0	0	-	0	-	-
O=[N+]([O-])/C=C\c1ccc(N2CCCC2)c(F)c1	0	-	-	106	13	-	27	23
Cc1ccc(S(=O)(=O)N(C)c2cc(S(=O)(=O)N3CCC(C)CC3)c(C)cc2C)cc1	0	0	0	0	40	0	0	73
OCc1nc2ccccc2n1CCCc1ccccc1	-	-	-	0	-	-	-	-
CCOC(=O)C(=O)Nc1ccc(OCc2ccccc2)cc1	0	0	0	0	0	0	-	-
O=C1NCC(c2ccccc2)C1C(=O)N/N=C/c1ccc(Cl)s1 (configuration not stated)	0	0	0	0	15	0	20	20
CCCN(C(=O)/C=C/c1ccc(S(=O)(=O)N(CC)CC)cc1)C1CCS(=O)(=O)C1 (configuration not stated)	-	0	0	0	-	0	-	-
